Laboratory results published in ChEMBL document CHEMBL1641462, “Synthesis and in vivo evaluation of ¹⁸F-fluoroethyl GF120918 and XR9576 as positron emission tomography probes for assessing the function of drug efflux transporters” (Bioorg Med Chem, 2011).
The source made the active and inactive calls.

Experiments:
Assay type in all cases: cell-based
Conditions in all cases: 7.4 M; tested as the 18F-labelled form
[1] = (§1) Increase of P-glycoprotein-mediated intracellular drug uptake expressed in human MES-SA/Dx5 cells at 7.4 MBq/ml after 120 mins by gamma counting in presence of 10 uM of GF120918
Method in brief: (§2)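 MES-SA/Dx5 doxorubicin-resistant human uterine sarcoma cells grown in McCoy's 5A + 10% FCS at 37 °C, 5% CO2; monolayers (10^5 cells/well) incubated 120 min with 7.4 MBq/ml [18F]-tracer ± 10 µM inhibitor. Washed five times in cold PBS, lysed in 0.2 M NaOH, gamma counted, normalized to protein (%ICD/mg). Percent increase vs untreated cells; triplicate.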

[2] = as §1, with “quinoline-3-carboxylic acid [2-(4-{2-[7-(2-fluoroethoxy)- 6-methoxy-3,4-dihydro-1H-isoquinolin-2-yl]ethyl}phenylc arbamoyl)-4,5-dimethoxyphenyl]amide” for “GF120918”; method in brief: as §2
[3] = Increase of P-glycoprotein-mediated intracellular drug uptake expressed in human MES-SA/Dx5 cells at 7.4 MBq/ml after 120 mins by gamma counting in presence of 10 uM of XR9576; method in brief: as §2
[4] = Increase of P-glycoprotein-mediated intracellular drug uptake expressed in human MES-SA/Dx5 cells at 7.4 MBq/ml after 120 mins by gamma counting in presence of 10 uM of N-(4-(2-(1,2,3,4-tetrahydro-6,7-dimethoxy-2- isoquinolinyl)ethyl)phenyl)-9,10-dihydro-5-fluoroethoxy-9- oxo-4-acridine carboxamide; method in brief: as §2

Measured: Drug uptake

COc1cc2c(cc1OC)CN(CCc1ccc(NC(=O)c3cccc4c(=O)c5cccc(OCCF)c5[nH]c34)cc1)CC2
active: all assays above

COc1cc(NC(=O)c2cnc3ccccc3c2)c(C(=O)Nc2ccc(CCN3CCc4cc(OC)c(OCCF)cc4C3)cc2)cc1OC
active: all assays above
